# Hits are enriched below; roughly 2.8% of the tested compounds scored in any of these assays.
# SIRT5 block: blocks human SIRT5 desuccinylation of peptide; Purified SirT5, succinyl-peptide AMC, trypsin-coupled fluorescence; inhibition, % at 15 µM; 1.1% of 330,000 active; Q9NXA8; in the data active = inhibition above about 15%; inconclusive = no clear call, values can overlap the other calls
# Target sequence (Q9NXA8 whole entry, looked up): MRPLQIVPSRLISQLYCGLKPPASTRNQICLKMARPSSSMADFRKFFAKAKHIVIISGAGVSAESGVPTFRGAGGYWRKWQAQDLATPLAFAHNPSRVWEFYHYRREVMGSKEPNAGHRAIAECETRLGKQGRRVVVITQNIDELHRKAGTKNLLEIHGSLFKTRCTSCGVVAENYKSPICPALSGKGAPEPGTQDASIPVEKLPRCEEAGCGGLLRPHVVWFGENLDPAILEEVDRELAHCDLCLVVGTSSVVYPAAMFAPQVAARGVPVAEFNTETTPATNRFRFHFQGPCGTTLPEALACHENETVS
# DENV2 CPE: protects cells from dengue virus 2 cytopathic effect | DENV2-infected cells, cytopathic effect rescue, plate reader | CPE inhibition, % at 9.99 µM | 1.7% of 350,000 active; in the data active = CPE inhibition above about 20%, passing the limit was not always enough; inconclusive = no clear call, values can overlap the other calls; tested in BHK-21 cells;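 note: 0% = median of neutral control wells and 100% = median of positive control wells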
# E-selectin induc: induces E-selectin expression in human endothelial cells. P16581. HUVEC E-selectin immunofluorescence imaging; normalized: neutral wells 0, TNF-alpha wells 100. activation, % at 7.58 µM. 0.37% of 260,000 active. AID 686992;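 active = mean E-selectin-positive cell signal at least 10% of the positive control, reached in at least 60% of replicates, without over 20% cell loss; inconclusive = no rule given, readout overlaps actives, possibly toxicity-flagged; inactive = the rest, including those meeting only one limit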
#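 Test system: HUVEC; input: 3,000 HUVEC/well; measured by: immunofluorescence imaging; read-out: % PE-positive cells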
# An asterisk follows results filed as active; ? = inconclusive; . = no result given; ! = a repeat was not active.
SMILES,SIRT5 block,DENV2 CPE,E-selectin induc
CCCCCCN1C[C@H](O)[C@@H](n2cc(-c3ccc(F)cc3)nn2)C[C@@H]1c1ccc(C)cc1,-3.8,3.3,.
Cc1noc(C)c1S(=O)(=O)N(C)C[C@H]1OCCCC[C@@H](C)Oc2ccc(NS(=O)(=O)c3cccs3)cc2C(=O)N([C@@H](C)CO)C[C@@H]1C,4.0,2.0,0.2
COc1ccc(Nc2c[nH]c(=O)[nH]c2=O)cc1,-3.7,-2.3,3.2
O=C(NCC[C@@H]1CC[C@@H](NC(=O)C2CCOCC2)[C@H](CO)O1)c1ccc(F)cc1,-2.0,4.2,-0.4
Cc1cc(C)c(S(=O)(=O)N2CCN=C2c2ccccc2)c(C)c1,.,.,-0.1
C[C@H](CO)N1C[C@H](C)[C@H](CN(C)Cc2ccc(Cl)c(Cl)c2)Oc2c(NC(=O)c3ccc(-c4nccs4)cc3)cccc2C1=O,4.2,7.6,-7.1
CCC(=O)N1CC2(C1)[C@@H](c1ccccc1)[C@H](CO)N2C(=O)c1cccnc1,0.9,72.4*,-0.1
COc1ccc(/C=C(/NC(=O)c2ccc(OC)cc2)C(=O)NCCc2c[nH]c3ccccc23)cc1,-1.7,.,.
C[C@@H]1CN([C@@H](C)CO)C(=O)Cc2cc(NC(=O)CCCCCC(=O)Nc3ccccc3N)ccc2O[C@@H]1CN(C)CC1CC1,1.4,-6.8,-0.1
C[C@H]1CN([C@@H](C)CO)C(=O)c2cccc(NC(=O)Nc3ccccc3)c2O[C@@H]1CN(C)Cc1ccc(C(F)(F)F)cc1,-0.2,3.0,0.5
CNC(=O)C[C@@H]1CC[C@H]2[C@H](COc3ccc(NC(=O)c4cc(C)on4)cc3C(=O)N2C)O1,.,2.3,0.0
Cc1ccc(NC(=O)Nc2ccc(S(N)(=O)=O)cc2)cc1,-3.9,-1.9,.
CO[C@@H]1CN(C)C(=O)c2ccc(NC(=O)C3CCOCC3)cc2OC[C@@H](C)N(S(=O)(=O)c2ccc(C)cc2)C[C@H]1C,0.4,2.2,-0.2
COCC#Cc1ccc(CC[C@H]2O[C@H]3CC[C@H](CO)O[C@H]3C[C@H]2NC(=O)Nc2c(C)noc2C)cc1,-4.8,-1.9,.
C/C=C/c1ccc([C@H]2[C@H](CO)N(C(=O)CC)[C@H]2CNC(=O)CC2CC2)cc1,.,.,0.1
COCC#Cc1ccc2c(c1)O[C@@H](CN(C)S(=O)(=O)c1cccc(F)c1)[C@@H](C)CN([C@H](C)CO)S2(=O)=O,18.6*!,-1.0,-0.5
CC(=O)c1cccc(CN2CCN(CC=C(C)C)C(CCO)C2)c1 (stereo unspecified),16.7*,11.4,-2.8
COc1ccc(C)cc1NC(=O)C(NCC(O)c1ccccc1)c1ccccc1 (stereo unspecified),-1.3,2.2,51.7*
Cc1cccc(C)c1NC(=O)N1CCCCCCC1,28.4*,5.5,-0.1
CC(C)CNC(=O)C1(C)CCCCCN1C(=O)c1csnn1 (stereo unspecified),.,112.8*,0.1
C[C@H]1CN([C@@H](C)CO)C(=O)Cc2cc(NS(=O)(=O)c3ccccc3)ccc2O[C@H]1CN(C)Cc1ccc(Oc2ccccc2)cc1,4.0,?,0.0
CCCSc1ccc([C@@H]2[C@@H]3C(=O)N(CC)C(=O)[C@@H]3[C@]3(C(=O)OC)CCCCN23)cc1,.,-4.6,-0.1
C[C@@H]1CN([C@@H](C)CO)C(=O)Cc2cc(NS(=O)(=O)c3cn(C)cn3)ccc2O[C@H]1CN(C)Cc1ccc(C(=O)Nc2ccccc2N)cc1,6.8,106.6*,-0.1
CC(=O)N(C)C[C@H]1Oc2ncc(C3=CCCC3)cc2C(=O)N([C@@H](C)CO)C[C@H]1C,1.1,13.0,0.1
Cc1cccc(Nc2ncnc3onc(-c4cccc(Cl)c4)c23)c1C,-5.7,-14.5,-0.2
SMILES,SIRT5 block,DENV2 CPE,E-selectin induc
O=C(C[C@@H]1C[C@@H]2c3cc(NC(=O)Cc4ccncc4)ccc3O[C@@H]2[C@@H](CO)O1)NCc1ccccn1,.,.,0.4
COc1ccc(NC(=O)N(C)C[C@H]2OCCCC[C@H](C)Oc3ccc(N(C)C)cc3C(=O)N([C@H](C)CO)C[C@@H]2C)cc1,-0.5,?,0.1
Cc1ccc(NC(=O)Nc2ccc3c(c2)nc(C)n3C)cc1,1.1,.,.
COc1cccc(-c2cnc3c(c2)C(=O)N([C@H](C)CO)C[C@@H](C)[C@@H](CN(C)C(=O)Nc2c(C)noc2C)O3)c1,11.9,-5.5,0.0
CN1c2ccc(-c3ccc(F)cc3)cc2[C@@H]2[C@@H](CCN2C(=O)Cc2ccccn2)[C@@H]1CO,-4.3,?,-0.8
C[C@@H]1CN([C@H](C)CO)C(=O)c2cc(C#Cc3ccccc3)cnc2O[C@@H]1CN(C)C(=O)CCN1CCCCC1,4.3,-6.6,-0.2
COc1ccc(CN(C)C[C@@H]2Oc3ccc(NC(=O)CCC(F)(F)F)cc3C(=O)N([C@H](C)CO)C[C@H]2C)cc1,29.3*,7.2,.
C[C@H](CO)N1C[C@H](C)[C@H](CN(C)CC2CCCCC2)OCCCC[C@H](C)Oc2ccc(NC(=O)Nc3ccc(F)cc3)cc2C1=O,-10.1,24.5*,-0.1
CCC(=O)Nc1ccc2c(c1)OC[C@@H](C)N(C(C)=O)C[C@H](C)[C@H](OC)CN(C)C2=O,-2.5,27.4*,0.1
C[C@H](CO)N1C[C@H](C)[C@H](CN(C)C(=O)C2CCC2)Oc2ncc(-c3ccccc3F)cc2C1=O,2.2,6.4,.
C[C@@H]1CN([C@@H](C)CO)C(=O)c2cc(NS(=O)(=O)c3ccc(F)cc3)ccc2O[C@@H](C)CCCCO[C@@H]1CN(C)C(=O)Nc1ccc(C(F)(F)F)cc1,.,-12.5,.
Cc1noc(C)c1S(=O)(=O)Nc1ccc2c(c1)CC(=O)N([C@H](C)CO)C[C@H](C)[C@H](CN(C)S(C)(=O)=O)O2,.,15.4,-1.8
O=C(Nc1cc(F)ccc1F)N1CC(=O)N2[C@H](CO)[C@@H](c3ccc(C#CC4CCCCC4)cc3)[C@H]2C1,9.5,5.0,-0.7
C(=C\c1ccc(C2[C@@H]3CN(Cc4cocn4)C[C@H]2N3)cc1)/c1ccccc1 (stereo partly specified),.,30.5*!,0.0
Cc1ccn2c(=O)nc(SCC(=O)OCc3ccccc3)nc2c1,-1.7,1.4,.
CC1CN(C(=O)COC(=O)CSc2ccc(C(N)=O)cc2[N+](=O)[O-])CC(C)O1 (stereo unspecified),1.3,-5.0,218.7*
COCC(=O)Nc1ccc2c(c1)C(=O)N(C)[C@H]1CC[C@H](CC(=O)NCC3CC3)O[C@H]1CO2,-4.5,-5.6,-0.1
O=C(CC1c2cc(F)ccc2C=C(c2ccsc2)N1c1ccc(C#CCCO)cc1)c1ccco1 (stereo unspecified),16.9*,-14.3,0.0
CN1c2ccc(-c3ccc(F)cc3)cc2[C@@H]2[C@@H](CCN2C(=O)c2ccncc2)[C@@H]1CO,19.0*,-3.6,-0.3
COc1ccc(CNC(=O)C(c2ccco2)N(C(=O)Cc2cccs2)c2cccnc2)cc1 (stereo unspecified),34.7*,6.7,.
C[C@@H]1CN([C@H](C)CO)C(=O)Cc2cc(NC(=O)Cn3cnnn3)ccc2O[C@H]1CN(C)C(=O)Nc1ccc(F)cc1,.,.,11.1
CO[C@@H]1CN(C)C(=O)c2ccc(NS(C)(=O)=O)cc2OC[C@@H](C)N(C(=O)NC(C)C)C[C@H]1C,1.0,4.2,-0.3
O=C1CN(S(=O)(=O)Cc2ccccc2)C[C@@H]2[C@@H](c3ccc(C#Cc4ccc(F)cc4)cc3)[C@H](CO)N12,8.8,-4.8,-0.7

# Source: PubChem BioAssay
